The list is not random: actives were taken first. Their share in the collection is about 2.5%.
TRPC4 block: blocks the mouse TRPC4 cation channel; Q9QUQ5; HEK293 TRPC4beta/mu-opioid, DAMGO-evoked Fluo4 calcium flux; stronger effect = lower value; B-score at 10 µM; 300,000 tested, 0.39% active; AID 2247;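 active means B-score over 3 SD under the library average, no early fluorescence shift, positive overall ratio signal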
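Signal: kinetic Fluo4 fluorescence imaging of calcium influx. Material: stable TRPC4beta/mu-opioid receptor HEK293 cells. Probe or stimulus: DAMGO in two steps, submaximal then maximal.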
TRPC4 PAM: allosterically enhances the mouse TRPC4 cation channel; 310,000 tested, 0.42% active; Q9QUQ5; B-score at 10 µM; HEK293 TRPC4beta/mu-opioid, DAMGO EC20, Fluo-4 Ca2+ flux; stronger effect = higher value;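 active means B-score of calcium response area above 5 SD of library B-scores, with initial fluorescence ratio within 5 SD of library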
Platelet DG rel: platelet dense granule release activity | human platelet-rich plasma, SFLLRN dense granule ATP release, luminescence | AID 1663 | 300,000 tested, 0.22% active | inhibition, %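 (compounds screened at 7.5 µM in platelet-rich plasma)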;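 active means mean replicate score, as percent of positive control, at or above 50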
TRPC4 act: opens the mouse TRPC4 cation channel | Q9QUQ5 | HEK293 TRPC4beta/mu-opioid, Fluo4 calcium fluorescence; stronger effect = higher value | B-score at 10 µM | 310,000 tested, 0.49% active | AID 2237;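 active means B-score above 5 SD of library B-scores, and initial fluorescence ratio not above library mean plus 5 SD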;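 further: positive B-score marks a calcium rise read as TRPC4 activation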
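System – HEK293 cells stably co-expressing mouse TRPC4beta and mu-opioid receptor · Signal – Fluo4 calcium-sensitive dye fluorescence, kinetic, 1 Hz baseline · Benchmarks – buffer (low) and maximal DAMGO (high) · Read-out – B score of integrated fluorescence ratio per well · Incubation – dye loading 45 min room temperature, 110 s kinetic read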
TRPC6 inh: blocks the mouse TRPC6 cation channel; Q61143; HEK293-TRPC6, membrane potential dye, ACh-evoked depolarization; stronger effect = lower value; B-score at 10 µM; 310,000 tested, 1.1% active;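 active means B-score under library mean minus 3 SD, initial fluorescence not abnormally high, positive integrated signal ratio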;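 further: B-score derived from integrated fluorescence ratio over the kinetic read; more negative B-score means stronger inhibition of depolarization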
TRPC6 activator: activators of mouse TRPC6 channel; Q61143; HEK293-TRPC6 membrane potential dye fluorescence; stronger effect = higher value; B-score at 10 µM; 310,000 tested, 0.13% active; AID 2550;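 active means B-score of the integrated fluorescence ratio above library mean plus 3 SD, and starting fluorescence ratio within library mean plus 5 SD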;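 further: higher score means more depolarization so channel activation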
Hits are given with their value.

Results for COc1ccc(CCNCc2ccccc2F)cc1 ?
TRPC4 block: inactive; TRPC4 PAM: inactive; Platelet DG rel: inactive; TRPC4 act: inactive; TRPC6 inh: inactive; TRPC6 activator: inactive

What do the screens show for `Brc1ccc(CN2CCNCC2)s1`?
TRPC4 block: inactive; TRPC4 PAM: 14; Platelet DG rel: inactive; TRPC4 act: inactive; TRPC6 inh: inactive; TRPC6 activator: inactive

What do the screens show for `C=C(C)[C@@]12OC3(c4ccccc4)O[C@@H]1C1[C@@H]4O[C@]4(CO)[C@@H](O)[C@]4(O)C(=O)C(C)=C[C@H]4[C@@]1(O3)[C@H](C)[C@H]2OC(=O)/C=C/C=C/c1ccccc1` (some centres not stated)?
TRPC4 block: -6; TRPC4 PAM: inactive; Platelet DG rel: inactive; TRPC4 act: inactive; TRPC6 inh: inactive; TRPC6 activator: inactive

How did COc1ccc(CNC(=O)/C=C/c2ccc3[nH]cc(CCN(C)C)c3c2)cc1 do in these assays?
TRPC4 block: inactive; TRPC4 PAM: inactive; Platelet DG rel: inactive; TRPC4 act: 45; TRPC6 inh: inactive; TRPC6 activator: inactive

Results for c1ccc(CNCCc2c[nH]c3ccccc23)cc1 ?
TRPC4 block: inactive; TRPC4 PAM: inactive; Platelet DG rel: inactive; TRPC4 act: inactive; TRPC6 inh: inactive; TRPC6 activator: inactive

How did COc1ccc2c(CCN)c[nH]c2c1 do in these assays?
TRPC4 block: inactive; TRPC4 PAM: inactive; Platelet DG rel: inactive; TRPC4 act: 81; TRPC6 inh: inactive; TRPC6 activator: inactive

What do the screens show for `COc1cc(OC)c(OC)cc1CNCCc1ccc(OC)c(OC)c1`?
TRPC4 block: inactive; TRPC4 PAM: inactive; Platelet DG rel: inactive; TRPC4 act: inactive; TRPC6 inh: inactive; TRPC6 activator: inactive

Results for COc1ccc2c(c1)c(CCN)c(C)n2Cc1ccccc1 ?
TRPC4 block: inactive; TRPC4 PAM: inactive; Platelet DG rel: inactive; TRPC4 act: inactive; TRPC6 inh: inactive; TRPC6 activator: inactive

How did O=[N+]([O-])c1cccc2c([As](=O)(O)O)cccc12 do in these assays?
TRPC4 block: inactive; TRPC4 PAM: inactive; Platelet DG rel: inactive; TRPC4 act: inactive; TRPC6 inh: inactive; TRPC6 activator: inactive

What do the screens show for `CCc1ccc(OCCCN=C(C)c2c(O)n(C)c(=O)n(C)c2=O)cc1`?
TRPC4 block: inactive; TRPC4 PAM: 16; TRPC4 act: inactive; TRPC6 inh: inactive; TRPC6 activator: inactive

How did C/C=C(\C)C(=O)OC1C(C)=C2C(C1OC(=O)CCCCC)C(C)(OC(C)=O)CC(OC(=O)CCC)C1(O)C2OC(=O)C1(C)O (configuration not stated) do in these assays?
TRPC4 block: inactive; TRPC4 PAM: inactive; Platelet DG rel: inactive; TRPC4 act: 71; TRPC6 inh: -5.8; TRPC6 activator: inactive

What do the screens show for `Nc1ccc2ccc3cccc[n+]3c2c1`?
TRPC4 block: inactive; TRPC4 PAM: inactive; Platelet DG rel: inactive; TRPC4 act: inactive; TRPC6 inh: inactive; TRPC6 activator: inactive

Results for COc1ccc(CNCCc2ccc(Cl)cc2Cl)cc1 ?
TRPC4 block: inactive; TRPC4 PAM: inactive; Platelet DG rel: inactive; TRPC4 act: inactive; TRPC6 inh: inactive; TRPC6 activator: inactive

Results for COc1ccc(CNCCc2ccc(Cl)cc2)c(OC)c1OC ?
TRPC4 block: inactive; TRPC4 PAM: inactive; Platelet DG rel: inactive; TRPC4 act: 62; TRPC6 inh: inactive; TRPC6 activator: inactive

What do the screens show for `N=c1sccn1Cc1ccccc1F`?
TRPC4 block: inactive; TRPC4 PAM: inactive; Platelet DG rel: inactive; TRPC4 act: inactive; TRPC6 inh: inactive; TRPC6 activator: inactive

Results for CCNC(=O)C1OC(n2cnc3c(N)ncnc32)C(O)C1O (configuration not stated) ?
TRPC4 block: inactive; TRPC4 PAM: inactive; Platelet DG rel: 95; TRPC4 act: 53; TRPC6 inh: inactive; TRPC6 activator: inactive

Results for O=c1[nH]c(=O)n(-c2ccc(F)cc2)c(O)c1C=Nc1ccccc1N1CCCC1 ?
TRPC4 block: inactive; TRPC4 PAM: inactive; Platelet DG rel: inactive; TRPC4 act: inactive; TRPC6 inh: inactive; TRPC6 activator: inactive

How did COc1ccc2[nH]cc(CCN(C)C)c2c1 do in these assays?
TRPC4 block: inactive; TRPC4 PAM: 19; Platelet DG rel: inactive; TRPC4 act: inactive; TRPC6 inh: inactive; TRPC6 activator: inactive

How did COc1ccc(CNCCc2cccc(F)c2)c2ccccc12 do in these assays?
TRPC4 block: inactive; TRPC4 PAM: inactive; Platelet DG rel: inactive; TRPC4 act: 57; TRPC6 inh: inactive; TRPC6 activator: inactive
